From ChEMBL document CHEMBL1132597, “Corticotropin-releasing hormone receptor antagonists: framework design and synthesis guided by ligand conformational studies” (J Med Chem, 1999)

Molecular target: T1, Corticotropin-releasing factor receptor 1 (Rattus norvegicus, UniProt P35353)
T1 sequence (P35353 whole entry): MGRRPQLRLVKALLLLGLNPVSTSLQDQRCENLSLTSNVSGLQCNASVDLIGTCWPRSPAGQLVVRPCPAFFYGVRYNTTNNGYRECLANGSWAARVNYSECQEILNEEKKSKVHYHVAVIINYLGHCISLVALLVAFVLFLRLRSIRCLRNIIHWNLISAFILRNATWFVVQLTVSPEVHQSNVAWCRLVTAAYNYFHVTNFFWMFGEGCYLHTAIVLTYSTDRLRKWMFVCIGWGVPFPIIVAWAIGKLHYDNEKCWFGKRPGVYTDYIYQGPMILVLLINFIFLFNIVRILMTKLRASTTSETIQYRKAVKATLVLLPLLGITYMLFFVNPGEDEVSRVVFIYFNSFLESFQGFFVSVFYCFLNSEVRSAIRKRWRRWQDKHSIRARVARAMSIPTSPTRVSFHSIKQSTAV
Assay: Binding affinity was determined against corticotropin releasing factor receptor 1
Settings: not given
Method in brief: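 Rat CRH1 receptor-binding assay run in pH 7.2 buffer; affinity reported as Ki.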

Row | Ki | Compound
1 | Not reliable | CCN(c1nc(C)cc(Cl)n1)c1ccc(C(C)C)cc1I

Same assay, conditions: read-out: Ki

Row | Ki [µM] | Compound
2 | 0.363 | Cc1cc(C)c2c(C#N)cn(-c3ccc(C(C)C)cc3Br)c2n1
3 | 0.005 | CCN(c1nc(C)cc(C)n1)c1c(Br)cc(OC)cc1OC
4 | 0.722 | Cc1cc(Cl)c2c(C#N)cn(-c3ccc(C(C)C)cc3Br)c2n1
5 | 0.222 | Cc1ccc2ccn(-c3ccc(C(C)C)cc3Br)c2n1
6 | 0.034 | Cc1cc(-c2ccccc2)c2c(C#N)cn(-c3ccc(C(C)C)cc3Br)c2n1
7 | 0.112 | Cc1cc(N2CCOCC2)c2c(C#N)cn(-c3ccc(C(C)C)cc3Br)c2n1
8 | 0.047 | Cc1cc(C)c2ccn(-c3ccc(C(C)C)cc3Br)c2n1
9 | 0.001 | COc1cc(Br)c(-n2ccc3c(C)cc(C)nc32)c(OC)c1
10 | 0.067 | Cc1cc(Cl)c2ccn(-c3ccc(C(C)C)cc3Br)c2n1
11 | 0.048 | Cc1cc(C)nc(N(C)c2ccc(C(C)C)cc2I)n1
12 | 0.036 | Cc1cc(-c2ccccc2)c2ccn(-c3ccc(C(C)C)cc3Br)c2n1
13 | 0.029 | COc1cc(Br)c(-n2cc(C#N)c3c(C)cc(C)nc32)c(OC)c1
14 | 0.028 | Cc1cc(N2CCOCC2)c2ccn(-c3ccc(C(C)C)cc3Br)c2n1
15 | 0.043 | CCN(c1nc(C)nc(N2CCOCC2)n1)c1c(Br)cc(OC)cc1OC
16 | 0.079 | Cc1cc(Cl)nc2c1ccn2-c1ccc(C(C)C)cc1Br
17 | 0.022 | CCN(c1nc(C)cc(N2CCOCC2)n1)c1ccc(C(C)C)cc1Br
18 | 1.28 | Cc1ccc2c(C#N)cn(-c3ccc(C(C)C)cc3Br)c2n1
19 | 0.446 | Cc1cc(Cl)nc2c1c(C#N)cn2-c1ccc(C(C)C)cc1Br

Row | Compound | Ki [µM]
20 | Cc1cc(C)c2c(C(N)=O)cn(-c3ccc(C(C)C)cc3Br)c2n1 | > 10
21 | Cc1cc(-c2ccccc2)nc2c1ccn2-c1ccc(C(C)C)cc1Br | > 10
22 | Cc1ccnc2c1ccn2-c1ccc(C(C)C)cc1Br | > 10
23 | Cc1cc(-c2ccccc2)nc2c1c(C#N)cn2-c1ccc(C(C)C)cc1Br | > 100
24 | Cc1cc(C)nc(Nc2ccc(C(C)C)cc2Br)n1 | > 10
25 | Cc1cc(=O)[nH]c2c1c(C#N)cn2-c1ccc(C(C)C)cc1Br | > 10
26 | Cc1ccnc2c1c(C#N)cn2-c1ccc(C(C)C)cc1Br | > 10
27 | CCN(c1cc(C)nc(C)n1)c1ccc(C(C)C)cc1Br | > 1
28 | Cc1ccc2c(C#N)cn(-c3ccc(C(C)C)cc3Br)c2[n+]1[O-] | > 10
29 | Cc1cc(C)c2c(C(=O)O)cn(-c3ccc(C(C)C)cc3Br)c2n1 | > 10
